TAAR1 ag – agonists of human TAAR1 | activation, % at 3 µM | actives 0.99% (n = 360,000) | CHO RD-HGA16 TAAR1, Fluo-8 calcium fluorescence; vehicle wells 0%, saturating PEA agonist 100% | AID 624467 | Q96RJ0;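 active means activation above the mean activation of all test compounds in the run plus 3 SD, cut at about 38% in these data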
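System: CHO-derived RD-HGA16 cells with stable Gα16 and human TAAR1 / Times: 17-24 h plating, Fluo-8 75 min 37 °C, 30 min RT / Technique: calcium-sensitive Fluo-8 signal, excitation 470-495, emission 515-575 nm / Measure: % activation relative to PEA EC100 response / Benchmarks: DMSO and PEA EC100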
OX1R antag-1 – blocks the human orexin 1 receptor. actives 1.8% (n = 330,000). inhibition, % at 6.6 µM. O43613. OX1R-expressing cells, FRET antagonist read-out; in the data active means inhibition mostly above about 38%, no sharp cut-off; inactive means mostly below about 40%;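 further: 0% = agonist challenge alone and 100% = reference antagonist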
Target sequence (O43613 whole entry, looked up): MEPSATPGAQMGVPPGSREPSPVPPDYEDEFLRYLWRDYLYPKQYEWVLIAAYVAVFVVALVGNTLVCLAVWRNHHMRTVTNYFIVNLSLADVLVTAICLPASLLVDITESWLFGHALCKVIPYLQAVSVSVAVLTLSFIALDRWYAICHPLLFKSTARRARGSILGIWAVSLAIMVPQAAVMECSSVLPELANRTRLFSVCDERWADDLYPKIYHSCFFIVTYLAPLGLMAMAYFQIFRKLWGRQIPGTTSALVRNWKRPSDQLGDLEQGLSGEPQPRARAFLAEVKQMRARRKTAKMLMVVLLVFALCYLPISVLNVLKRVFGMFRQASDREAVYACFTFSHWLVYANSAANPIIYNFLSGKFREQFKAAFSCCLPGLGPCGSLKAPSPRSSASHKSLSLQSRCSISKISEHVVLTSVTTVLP
CHO parental Ca – counter-screen: ATP calcium response change in parental CHO cells; parental CHO-K1, ATP-induced calcium, Fluo-8 fluorescence; inhibition, % at 5.6 µM; actives 0.63% (n = 330,000); AID 463079;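 active means inhibition above that plate's mean sample inhibition plus 3 SD, cut at about 26% in these data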;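 further: 0% = ATP-challenged DMSO wells and 100% = DMSO wells without ATP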
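Measured by: calcium-sensitive Fluo-8 fluorescence / Test system: CHO parental line / Controls: ATP-challenged DMSO wells low, unchallenged DMSO wells high / Measure: % inhibition / Compound: single nominal dose of 5.6 µM per compound / Replicates: single well per compound, no replicates / Reagent: ATP as calcium-mobilizing challenge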
OX1R antag-2 – blocks the human orexin 1 receptor; inhibition, % at 5 µM; actives 0.43% (n = 330,000); O43613; CHO/OX1R cells, Fluo-8 calcium fluorescence, orexin A;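 active means inhibition above its plate's threshold, mean inhibition of all tested compounds on the plate plus 3 SD, cut at about 37% in these data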;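 further: 0% = orexin A challenge wells and 100% = SB-334867-A antagonist wells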
TAAR1 antag – antagonists of human TAAR1; inhibition, % at 3 µM; Q96RJ0; CHO RD-HGA16 TAAR1, Fluo-8 calcium fluorescence, antagonist; actives 1.5% (n = 360,000);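 active means inhibition above a per-plate cutoff, the mean inhibition of test compounds on that plate plus 3 SD, cut at about 49% in these data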;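 further: 0% = DMSO plus EC80 beta-PEA response and 100% = DMSO alone without agonist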
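Test system – hTAAR1-expressing CHO RD-HGA16 cells, Gα16-coupled · Also added – β-PEA at EC80 concentration, post-compound challenge · Compound – 3 µM, single point · Incubation – dye loading 75 min at 37 °C, then 30 min room temperature · Measured by – Fluo-8 intracellular calcium dye fluorescence, real-time kinetic reads · Benchmarks – vehicle and agonist controls · Replicates – singlicate, one well per test compound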
OX1R HTRF confirm – confirmation of human orexin 1 receptor antagonists, HTRF format; shares compounds with OX1R antag-1; OX1R-expressing cells, HTRF antagonist assay; inhibition, % at 6.6 µM; actives 49% (n = 1,800); in the data active means inhibition above about 55%;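 further: CHO cells expressing OX1R stimulated with orexin A at about EC80; 0% = agonist challenge alone and 100% = reference antagonist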
CHO-K1 HTRF – signal in parental CHO-K1 cells, OX1R antagonist counter-screen; shares compounds with OX1R antag-1; HTRF counterscreen; inhibition, % at 6.6 µM; actives 48% (n = 1,800); in the data active means inhibition above about 17%;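 further: 0% = agonist challenge with vehicle and 100% = vehicle alone without agonist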
Starred values were filed as active, the others as inactive; nt = not tested or not shown. A selection: hits, their analogues and other compounds. The true share with any hit is near 4%.

SMILES	TAAR1 ag	OX1R antag-1	CHO parental Ca	OX1R antag-2	TAAR1 antag	OX1R HTRF confirm	CHO-K1 HTRF
Cc1ccc(S(=O)(=O)N2[C@@H](c3ccccc3)C(C(=O)O)=CC[C@H]2c2ccc(Cl)cc2)cc1	0.1	77.9*	-11.6	14.2	9.8	53.4	0.9
Cc1ccc(S(=O)(=O)NCCC(=O)Nc2cc(S(=O)(=O)N(C)C)ccc2C)cc1C	1.5	14.0	-9.8	-3.6	-24.1	nt	nt
COc1ccc(NC(=O)c2ccc(NCC3CCCO3)c([N+](=O)[O-])c2)cc1 (stereo not drawn)	6.1	77.1*	-0.3	4.7	17.7	28.6	17.7*
O=c1nc(-c2ccccc2)cn[nH]1	9.3	148.3*	5.0	-11.0	1.7	38.4	36.8*
CCCCc1c(-c2ccccc2OC)ncn1C(C)c1ccccc1 (stereo not drawn)	3.6	nt	nt	nt	0.4	nt	nt
COc1ccccc1NC(=O)COC(=O)c1c(NC(C)=O)sc(C)c1C	1.1	nt	nt	nt	-5.2	nt	nt
Cc1n[nH]c(C)c1N1C(=O)c2cccc3c(Br)ccc(c23)C1=O	11.2	79.7*	1.6	-4.4	14.7	41.8	40.0*
COC(=O)c1cc(C)nc2c1C(=O)C(=O)C=C2N1CCOCC1	7.5	98.8*	-8.2	-11.5	28.6	79.4*	114.3*
CSc1nc2ccccc2n1CC(=O)Nc1cc(C(F)(F)F)ccc1N1CCOCC1	7.5	5.9	-10.6	-29.3	-0.3	nt	nt
N#Cc1c(Cl)nc(N/N=C/c2ccccc2)c(Cl)c1Cl	9.9	30.8	-13.5	-8.8	29.5	nt	nt
COC(=O)c1sccc1NC(=O)c1ccc(OC)cc1	1.7	89.4*	-14.1	4.2	7.1	68.4*	4.8
O=C(CSc1nnc2scc(-c3ccccc3)n12)Nc1nsc(-c2ccc(Cl)cc2)n1	-0.2	19.0	-13.1	-27.6	-16.4	nt	nt
NC(=O)N=Nc1c(O)[nH]c2ccc([N+](=O)[O-])cc12	2.7	101.7*	-7.1	-18.9	-14.8	44.5	62.6*
O=C(CCNC(=O)c1ccc([N+](=O)[O-])cc1)N/N=C/c1ccc(F)cc1	11.8	77.6*	6.8	-26.9	9.2	23.9	26.8*
COc1ccc2cc(C(=O)C3CCCN(C(=O)c4cnccn4)C3)ccc2c1 (stereo not drawn)	1.3	97.2*	-12.3	-15.0	-14.9	18.9	-5.7
COc1ccc(NC2=C(NC(C)=O)C(=O)c3ccccc3C2=O)cc1	2.6	97.1*	-11.0	-15.2	0.6	78.5*	96.3*
Cc1ccc(C(=O)/C=C2\NCC(C)NC2=O)cc1 (stereo not drawn)	7.0	77.9*	-14.0	-16.7	6.9	39.8	18.1*
CCOC(=O)c1cc2c(=O)n3ccccc3nc2n(CC2CCCO2)c1=NC(=O)/C=C/c1ccccc1 (stereo not drawn)	7.5	119.3*	-22.2	-21.0	31.1	46.0	41.9*
CC(C)C(c1nnnn1C(C)(C)C)N1CCOCC1 (stereo not drawn)	12.8	20.3	-2.7	-9.3	3.6	nt	nt
CC(C)c1[nH]nc2c1C(c1cccc(C(F)(F)F)c1)N(Cc1ccccc1)C2=O (stereo not drawn)	5.8	nt	nt	nt	-19.5	nt	nt
COc1cc(OC)cc(C(=O)Nc2cccc3cccnc23)c1	0.0	80.7*	-12.2	-2.8	-15.5	75.2*	6.5
COc1cc(C(=O)NCCCN2CCCC2=O)cc(Br)c1OCc1ccccc1	4.0	2.8	-15.2	-28.9	-11.1	nt	nt
C#CCOCCOCCOCCNc1nc(N2CCN(C(=O)CCCCCCCCCCNC(=O)[C@@H](CCC(=O)O)n3cc(CCCCCN)nn3)CC2)nc(N2CCN(C(=O)CCCCCCCCCCNC(=O)[C@H](CCCCN)n3cc(C[C@@H](C)CC)nn3)CC2)n1	nt	-14.5	-0.7	-17.1	nt	nt	nt
Cc1cccc(OC(C)C(=O)OCC(=O)Nc2sccc2C(N)=O)c1 (stereo not drawn)	4.8	13.3	17.2	38.7	15.8	nt	nt
CCOC(=O)c1sc(NC(=O)c2ccc(C)s2)cc1C	2.4	79.2*	2.9	1.6	13.3	46.1	12.8
SMILES	TAAR1 ag	OX1R antag-1	CHO parental Ca	OX1R antag-2	TAAR1 antag	OX1R HTRF confirm	CHO-K1 HTRF
Cc1ccc(NCC(=O)N=Nc2c(O)n(C)c3ccccc23)cc1	0.8	94.5*	10.7	-4.4	4.5	38.0	32.4*
CCC(=O)Nc1ccc(C2C(=O)c3ccccc3C2=O)cc1	0.5	5.0	-2.1	-23.8	-12.5	nt	nt
CC(=O)Nc1cccc(-c2csc(C(O)c3cccc(Cl)c3)n2)c1 (stereo not drawn)	9.8	nt	nt	nt	18.8	nt	nt
Nc1nnc(-c2cc3ccccc3oc2=O)s1	9.5	151.6*	3.7	-17.9	4.0	35.5	50.0*
O=C(COC(=O)/C=C/c1ccc(Cl)cc1)NCc1cccs1	2.7	nt	nt	nt	3.0	nt	nt
OCc1cn(-c2ccccc2)nc1-c1cc2ccccc2o1	-5.0	81.1*	0.3	-12.6	11.8	34.9	12.4
CCOCCCn1c(=NC(=O)c2cccnc2)c(C(=O)OCC)cc2c(=O)n3ccccc3nc21	5.0	110.6*	-20.2	-34.9	10.8	56.7*	59.0*
CC1CCCCN1C(=O)Cn1cnc2cc([N+](=O)[O-])ccc2c1=O (stereo not drawn)	2.3	122.9*	-13.3	-10.1	-32.1	81.0*	85.8*
Cc1cc2oc(=O)ccc2cc1[N+](=O)[O-]	11.4	15.0	-7.9	-15.7	-0.5	nt	nt
OCc1cc(-c2ccccn2)no1	7.2	27.9	-1.3	-13.3	-2.6	nt	nt
CC(C)NC(=O)N1Cc2cc(C(=O)NC3CCCC3)nc(-c3cccc(-c4cccnc4)c3)c2[C@@H]1CCO	3.4	nt	nt	nt	7.0	nt	nt
COc1cc(/C=N/Nc2nncn2N)ccc1OCc1c(C)no[n+]1[O-]	-0.6	89.1*	-7.0	-22.0	3.8	19.5	17.6*
Cc1cc(C)c2cc(C(=O)N3CCN(c4ncccc4C(F)(F)F)CC3)[nH]c2c1	5.4	-4.8	-21.4	-41.4	-13.7	nt	nt
Cc1ccc(C2c3c(n[nH]c3C)C(=O)N2c2ccccc2)cc1 (stereo not drawn)	0.0	nt	nt	nt	-28.4	nt	nt
O=C(Nc1cc(F)cc(F)c1)c1ccc(NCCCN2CCCCCC2)c([N+](=O)[O-])c1	-1.9	85.6*	-6.9	-17.4	-23.9	43.4	39.4*
CCOC(=O)C1=C(C)c2ccccc2OC1(CC)C(=O)OCC (stereo not drawn)	3.1	9.5	-19.9	-15.3	20.3	nt	nt
CCC(=O)NC1=C(Nc2ccc(N)cc2)C(=O)c2ccccc2C1=O	-2.3	82.1*	-18.5	-18.0	-24.9	71.1*	120.9*
O=Nc1c(-c2ccccc2)cc2ccccn12	0.9	152.5*	-8.2	-4.1	11.4	63.9*	86.4*
Cc1ccc([C@@H]2CC=C(C(=O)O)[C@H](c3ccccc3F)N2S(=O)(=O)c2ccccc2C)cc1	0.0	78.4*	-10.2	29.6	1.8	81.3*	0.6
